Measurements as given in ChEMBL document CHEMBL1122388, “beta 1-selective adrenoceptor antagonists. 2. 4-ether-linked phenoxypropanolamines” (J Med Chem, 1983).

How the values were obtained:
[1] = biological target: Beta-2 adrenergic receptor (Rattus norvegicus) (UniProt P10608); experiment: Beta-2 adrenergic receptor antagonist activity as the dose required to inhibit 50% of vasodepressor response in anesthetized rats
[2] = biological target: Beta-1 adrenergic receptor (Rattus norvegicus) (UniProt P18090); experiment: Beta-1 adrenoceptor blocking activity as the dose required to inhibit 50% of tachycardia in anesthetized rats; assay type: functional
Sequence of Beta-1 adrenergic receptor (Rattus norvegicus) (P18090 whole entry, looked up): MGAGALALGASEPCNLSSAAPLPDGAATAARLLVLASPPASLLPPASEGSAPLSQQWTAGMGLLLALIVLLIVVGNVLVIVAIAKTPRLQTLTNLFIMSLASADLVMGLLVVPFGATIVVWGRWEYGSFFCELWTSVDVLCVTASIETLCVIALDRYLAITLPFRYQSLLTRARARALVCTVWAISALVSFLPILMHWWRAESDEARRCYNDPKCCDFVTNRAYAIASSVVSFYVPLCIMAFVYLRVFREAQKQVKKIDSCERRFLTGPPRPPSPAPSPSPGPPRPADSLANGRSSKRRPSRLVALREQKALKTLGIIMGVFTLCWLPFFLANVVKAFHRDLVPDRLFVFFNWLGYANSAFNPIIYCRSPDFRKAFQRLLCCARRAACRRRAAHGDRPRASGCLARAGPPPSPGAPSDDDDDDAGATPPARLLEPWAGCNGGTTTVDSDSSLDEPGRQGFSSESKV
In short: (§1)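 Isoprenaline (0.1 µg/kg) and test compound in saline given into right femoral vein; blood pressure from left carotid artery, heart rate by tachograph triggered from arterial pulse. Test compound injected 5 min after isoprenaline, cumulative doses up to, in most cases, 2 mg/kg. Six rats per compound; ED50 with 95% confidence limits from log dose-response linear regression.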

[3] = biological target: Adrenergic receptor beta (Rattus norvegicus) (UniProt P18090+P10608+P26255); experiment: Beta agonistic activity as the dose required to increase heart rate by 30 beats/min in anesthetized rats upon intravenous administration; assay type: functional, organism-based
In short: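 Rats anesthetized with pentobarbitone sodium (75 mg/kg ip), reserpine-pretreated (5 mg/kg ip) 20-24 h earlier. Single doses of test compound given into tail vein, up to 20 animals depending on activity; blood pressure and heart rate recorded. ED30 (dose raising heart rate 30 beats/min) with 95% confidence limits from log dose-response linear regression.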

[4] = biological target: Beta-1 adrenergic receptor (Rattus norvegicus) (UniProt P18090); experiment: Compound was tested for beta-1 adrenergic receptor blocking activity as the dose required to inhibit 50% of tachycardia in anesthetized rats; assay type: functional
In short: as §1

Sequence of Beta-2 adrenergic receptor (Rattus norvegicus) (P10608 whole entry, looked up): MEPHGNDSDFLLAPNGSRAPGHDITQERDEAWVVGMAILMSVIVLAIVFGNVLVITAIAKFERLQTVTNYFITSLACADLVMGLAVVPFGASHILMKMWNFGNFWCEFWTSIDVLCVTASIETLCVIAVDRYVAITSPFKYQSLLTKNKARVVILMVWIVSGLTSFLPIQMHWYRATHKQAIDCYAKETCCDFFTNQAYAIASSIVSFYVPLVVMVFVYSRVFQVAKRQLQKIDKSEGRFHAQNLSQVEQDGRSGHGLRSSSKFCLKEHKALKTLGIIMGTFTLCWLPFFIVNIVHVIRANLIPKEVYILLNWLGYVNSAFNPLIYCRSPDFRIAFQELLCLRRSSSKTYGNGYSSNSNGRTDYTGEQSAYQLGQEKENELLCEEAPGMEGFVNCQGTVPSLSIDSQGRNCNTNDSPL

Row | Compound | ED50 [1] [mg/kg] | ED50 [2] [mg/kg] | ED50 [4] [mg/kg] | ED30 [3] [mg/kg]
1 | CC(C)NCC(O)COc1ccc(OCCOCCc2ccc(F)cc2)cc1 (centres undefined) | > 2 | 0.003 | – | 0.037
2 | CC(C)NCC(O)COc1ccc(CCOCCOc2ccccc2)cc1 (centres undefined) | 0.924 | – | 0.068 | > 1
3 | CC(C)NCC(O)COc1ccc(CC(N)=O)cc1 (centres undefined) | – | 0.091 | – | > 1
4 | CC(C)NCC(O)COc1ccc(CCOCCc2ccccc2)cc1 (centres undefined) | > 2 | – | 0.163 | > 1
5 | CC(C)(C)NCC(O)COc1ccc(OCCOCCc2ccccc2)cc1 (centres undefined) | 0.979 | 0.018 | – | 0.022
6 | CC(C)(C)NCC(O)COc1ccc(OCCOCCc2ccc(F)cc2)cc1 (centres undefined) | > 2 | 0.002 | – | 0.024
7 | CC(C)NCC(O)COc1ccc(OCCOCCOc2ccccc2)cc1 (centres undefined) | > 5 | 0.041 | – | 0.017
8 | CC(C)NCC(O)COc1ccc(OCCOCCc2ccc(C#N)cc2)cc1 (centres undefined) | > 2 | 0.654 | – | 0.032
9 | CC(C)NC[C@H](O)COc1ccc(OCCOCCc2ccc(F)cc2)cc1 (stereo in doubt; 14a) | > 2 | 0.004 | – | 0.019
10 | CC(C)NCC(O)COc1ccc(OCCOCCc2ccc(Cl)cc2)cc1 (centres undefined) | > 2 | 0.627 | – | 0.032
11 | CC(C)NCC(O)COc1ccc(OCCOCCOc2ccc(OCC(O)CNC(C)C)cc2)cc1 (centres undefined) | > 10 | 0.052 | – | 0.005
12 | COc1ccc(CCOCCOc2ccc(OCC(O)CNC(C)C)cc2)cc1 (centres undefined) | > 2 | 0.344 | – | 0.009

Further lines, with some results ahead:

Row | ED50 [1] [mg/kg] | ED50 [2] [mg/kg] | ED50 [4] [mg/kg] | Compound | ED30 [3] [mg/kg]
13 | > 50 | 0.015 | – | CC(C)NCC(O)COc1ccc(OCCOCCc2ccccc2)cc1 (centres undefined) | 0.02
14 | – | 0.25 | – | COCCc1ccc(OCC(O)CNC(C)C)cc1 (centres undefined) | > 1
15 | 0.834 | 0.025 | – | CC(C)NCC(O)COc1ccc(OCCOCCc2ccccc2)cc1Cl (centres undefined) | 0.016
16 | > 2 | > 2 | – | CC(=O)Nc1ccc(CCOCCOc2ccc(OCC(O)CNC(C)C)cc2)cc1 (centres undefined) | 0.029
17 | > 2 | 0.001 | – | CC(C)NCC(O)COc1ccc(OCCOCCc2ccc(F)cc2)c(F)c1 (centres undefined) | > 1
18 | > 2 | 0.572 | – | Cc1cc(OCCOCCc2ccccc2)ccc1OCC(O)CNC(C)C (centres undefined) | 0.057
19 | > 2 | > 2 | – | CC(C)NC[C@H](O)COc1ccc(OCCOCCc2ccc(F)cc2)cc1 (stereo in doubt; 14b) | > 1
20 | > 2 | 0.001 | – | CC(C)NCC(O)COc1ccc(OCCOCCc2ccc(F)cc2)cc1F (centres undefined) | 0.045
21 | > 2 | 0.066 | – | Cc1ccc(CCOCCOc2ccc(OCC(O)CNC(C)C)cc2)cc1 (centres undefined) | 0.022
22 | > 2 | 0.174 | – | CSc1ccc(CCOCCOc2ccc(OCC(O)CNC(C)C)cc2)cc1 (centres undefined) | 0.042
